Assay results published in ChEMBL document CHEMBL4177578, “Synthesis, pharmacological activities and molecular docking studies of pyrazolyltriazoles as anti-bacterial and anti-inflammatory agents” (Bioorg Med Chem, 2017).
Values after ≈ are worked out from the molar mass of the structure shown. Active and inactive are the calls of the source. The calls are words filed in the database; no cut-off is given here.

Legend:
[1] = Anti-inflammatory activity at 100 ug/ml using bovine serum albumin and egg albumin proteins incubated at 37 degC for 20 mins and then heated to 95 degC for 20 mins by UV-visible Spectrophotometry based protein denaturation method; format: functional
Outline: (§1)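 Albumin (bovine serum or egg) at 1% in 50 mM sodium phosphate buffer pH 6.4. Mixture is 0.1 ml test sample (1 mg/ml) plus 0.2 ml albumin, made to 5 ml with buffer. Held 37 °C for 20 min, then 95 °C for 20 min. Cooled to room temperature, turbidity read at 660 nm. % inhibition = (Abs control − Abs sample)/Abs control × 100. Triplicate, averaged.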

[2] = test system: U-937; assay: Anti-inflammatory activity in human U937 cells assessed as inhibition of LPS-induced IL6 production at 10 uM pre-incubated for 1 hr before LPS stimulation for 24 hrs by ELISA method; format: functional
Outline: (§2)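 Human U937 cells grown in RPMI1640 with 10% FBS at 37 °C, 5% CO2. Differentiated with PMA 30 ng/ml for 24 h. Test compounds added for 1 h, then LPS 1 µg/ml for 24 h. TNF-α and IL-6 in supernatant measured by ELISA. Three independent experiments.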

[3] = test system: Salmonella paratyphi; assay: Antimicrobial activity against Salmonella paratyphi at 1 mg/ml incubated for 20 to 30 mins followed by incubation for 24 hrs at 37 degC by agar plate method; format: functional, Salmonella enterica subsp. enterica serovar Paratyphi A; details: for zone of inhibition at 1000 µg/mL: Salmonella enterica, read-out: DIZ; for diameter of the inhibition zone (DIZ): Salmonella enterica subsp. enterica serovar Paratyphi A
Outline: (§3)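 Agar well diffusion on nutrient agar. Plates swabbed with 60 µL inoculum, 8 mm wells loaded with 100 µL sample at 1.0 mg/mL, streptomycin standard and control in separate wells. Plates held 20–30 min at 4 °C for diffusion, then 24 h at 37 °C. Zone diameter read in mm; triplicate.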

[4] = Anti-inflammatory activity using bovine serum albumin and egg albumin proteins incubated at 37 degC for 20 mins and then heated to 95 degC for 20 mins by UV-visible Spectrophotometry based protein denaturation method; format: functional; outline: as §1
[5] = test system: Salmonella typhi; assay: Antimicrobial activity against Salmonella typhi at 1 mg/ml incubated for 20 to 30 mins followed by incubation for 24 hrs at 37 degC by agar plate method; format: functional, Salmonella enterica subsp. enterica serovar Typhi; details: for zone of inhibition at 1000 µg/mL: Salmonella enterica, read-out: DIZ; for diameter of the inhibition zone (DIZ): Salmonella enterica subsp. enterica serovar Typhi; outline: as §3
[6] = test system: U-937; assay: Anti-inflammatory activity in human U937 cells assessed as inhibition of LPS-induced TNFalpha production at 10 uM pre-incubated for 1 hr before LPS stimulation for 24 hrs by ELISA method; format: functional; outline: as §2
[7] = Anti-inflammatory activity at 50 ug/ml using bovine serum albumin and egg albumin proteins incubated at 37 degC for 20 mins and then heated to 95 degC for 20 mins by UV-visible Spectrophotometry based protein denaturation method; format: functional; outline: as §1
[8] = test system: Staphylococcus aureus; assay: Antimicrobial activity against Staphylococcus aureus at 1 mg/ml incubated for 20 to 30 mins followed by incubation for 24 hrs at 37 degC by agar plate method; format: functional
Outline: (§4)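 Agar well diffusion on nutrient agar. Plates swabbed with 60 µL inoculum; 8 mm wells loaded with 100 µL of compound at 1.0 mg/mL. Held 20–30 min at 4 °C for diffusion, then 24 h at 37 °C. Inhibition zone diameter read in mm. Triplicate.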

[9] = test system: Micrococcus luteus; assay: Antimicrobial activity against Micrococcus luteus incubated for 12 to 16 hrs followed by plating in nutrient agar by tube dilution method; format: functional
Outline: (§5)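 Tube dilution, serial from 500 to 1.9 µg/mL, plus drug-free control tube. Each tube inoculated with 1 mL culture at OD 0.2, incubated 37 °C for 12–16 h. MIC is the lowest concentration with no growth by turbidity. MBC is found by plating each tube on nutrient agar: the lowest concentration at which all cells are killed.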

[10] = test system: Micrococcus luteus; assay: Antimicrobial activity against Micrococcus luteus incubated for 12 to 16 hrs by tube dilution method; format: functional; outline: as §5
[11] = test system: Salmonella typhi; assay: Antimicrobial activity against Salmonella typhi incubated for 12 to 16 hrs followed by plating in nutrient agar by tube dilution method; format: functional; details: Salmonella enterica subsp. enterica serovar Typhi
Outline: (§6)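 After 12-16 h at 37 °C in tube dilution (500 to 1.9 µg/mL; 1 mL inoculum at OD 0.2), the culture from each tube was plated on nutrient agar. MBC is the concentration at which cells are completely killed.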

[12] = test system: Salmonella typhi; assay: Antimicrobial activity against Salmonella typhi incubated for 12 to 16 hrs by tube dilution method; format: functional; details: Salmonella enterica subsp. enterica serovar Typhi
Outline: (§7)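 Broth tube dilution, two-fold serial dilutions from 500 to 1.9 µg/mL plus a drug-free control tube. Each tube inoculated with 1 mL culture at OD 0.2 (~McFarland standard), 37 °C for 12-16 h. Turbidity compared with the control tube. MIC is the lowest concentration giving complete growth inhibition.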

[13] = test system: Micrococcus luteus; assay: Antimicrobial activity against Micrococcus luteus at 1 mg/ml incubated for 20 to 30 mins followed by incubation for 24 hrs at 37 degC by agar plate method; format: functional; outline: as §4
[14] = test system: Salmonella paratyphi; assay: Antimicrobial activity against Salmonella paratyphi incubated for 12 to 16 hrs by tube dilution method; format: functional; details: Salmonella enterica subsp. enterica serovar Paratyphi A; outline: as §7
[15] = test system: Salmonella paratyphi; assay: Antimicrobial activity against Salmonella paratyphi incubated for 12 to 16 hrs followed by plating in nutrient agar by tube dilution method; format: functional; details: Salmonella enterica subsp. enterica serovar Paratyphi A; outline: as §6

Row | Compound | inhibition [1] | inhibition at 10 µM [2] | zone of inhibition at 1000 µg/mL [3] | IC50 [4] | zone of inhibition at 1000 µg/mL [5] | inhibition at 10 µM [6] | inhibition [7] | diameter of the inhibition zone (DIZ) [8] | MBC [9] | MIC [10] | diameter of the inhibition zone (DIZ) [3] | MBC [11] | MIC [12] | diameter of the inhibition zone (DIZ) [5] | diameter of the inhibition zone (DIZ) [13] | MIC [14] | MBC [15]
1 | OCc1cn(Cc2cn(-c3ccccc3)nc2-c2ccc(Cl)cc2Cl)nn1 | 76.7% | 39.6% | 17 mm | 65.17 µg/mL (≈ 163 µM) | 14 mm | 9.9% | 50.9% | – | – | – | – | – | – | – | – | – | –
2 | OCc1cn(-c2ccccc2)nc1-c1ccc(Cl)cc1Cl | 80.2% | 18.3% | 11.5 mm | 62.37 µg/mL (≈ 195 µM) | 13.5 mm | 4.92% | 60.3% | – | – | – | – | – | – | – | – | – | –
3 | OCc1cn(-c2ccccc2)nc1-c1ccccc1 | 87.9% | 19.6% | 14 mm | 56.86 µg/mL (≈ 227 µM) | 11.5 mm | 1.44% | 75.9% | – | – | – | – | – | – | – | – | – | –
4 | OCc1cn(-c2ccccc2)nc1-c1ccc(Cl)cc1 | 83.6% | 24.1% | 12 mm | 59.79 µg/mL (≈ 210 µM) | – | 3.32% | 67.2% | – | – | – | – | – | – | – | – | – | –
5 | FC(F)(F)c1ccc(-c2cn(Cc3cn(-c4ccccc4)nc3-c3ccccc3)nn2)c(C(F)(F)F)c1 | inactive | – | – | Not Active | – | – | inactive | inactive | inactive | inactive | inactive | inactive | inactive | inactive | inactive | inactive | inactive
6 | CN(C)c1ccc(-c2cn(Cc3cn(-c4ccccc4)nc3-c3ccccc3)nn2)cc1 | inactive | – | – | Not Active | – | – | inactive | inactive | inactive | inactive | inactive | inactive | inactive | inactive | inactive | inactive | inactive
7 | Cc1ccc(-c2nn(-c3ccccc3)cc2Cn2cc(CO)nn2)cc1 | 38.8% | 42% | 14 mm | 128.89 µg/mL (≈ 373 µM) | 15 mm | 14.8% | 21.6% | – | – | – | – | – | – | – | – | – | –
8 | CCOC(=O)c1nnn(Cc2cn(-c3ccccc3)nc2-c2ccc(C)cc2)c1C(=O)OCC | inactive | – | – | Not Active | – | – | inactive | inactive | inactive | inactive | inactive | inactive | inactive | inactive | inactive | inactive | inactive
9 | Cc1ccc(-n2cc(Cn3cc(-c4ccccc4)nn3)c(-c3ccccc3)n2)cc1 | inactive | – | – | Not Active | – | – | inactive | inactive | inactive | inactive | inactive | inactive | inactive | inactive | inactive | inactive | inactive
10 | Cc1ccc(-n2cc(CO)c(-c3ccccc3)n2)cc1C | 83.6% | 46.4% | 12 mm | 59.79 µg/mL (≈ 215 µM) | 14.5 mm | 8.35% | 66.4% | – | – | – | – | – | – | – | – | – | –
11 | Clc1ccc(-n2cc(Cn3cc(-c4ccccc4)nn3)c(-c3ccccc3)n2)cc1 | inactive | – | – | Not Active | – | – | inactive | inactive | inactive | inactive | inactive | inactive | inactive | inactive | inactive | inactive | inactive
12 | FC(F)(F)c1ccccc1-c1cn(Cc2cn(-c3ccccc3)nc2-c2ccccc2)nn1 | inactive | – | – | Not Active | – | – | inactive | inactive | inactive | inactive | inactive | inactive | inactive | inactive | inactive | inactive | inactive
13 | Cc1ccc(-n2cc(CO)c(-c3ccccc3)n2)cc1 | 68.1% | 23.8% | 12.5 mm | 73.42 µg/mL (≈ 278 µM) | 17 mm | – | 40.5% | – | – | – | – | – | – | – | – | – | –
14 | Clc1ccc(-c2nn(-c3ccccc3)cc2Cn2cc(-c3ccccc3)nn2)cc1 | inactive | – | – | Not Active | – | – | inactive | inactive | inactive | inactive | inactive | inactive | inactive | inactive | inactive | inactive | inactive
15 | Fc1ccc(-c2cn(Cc3cn(-c4ccccc4)nc3-c3ccccc3)nn2)cc1 | inactive | – | – | Not Active | – | – | inactive | inactive | inactive | inactive | inactive | inactive | inactive | inactive | inactive | inactive | inactive
16 | Cc1ccc(-n2cc(CN=[N+]=[N-])c(-c3ccccc3)n2)cc1 | inactive | – | – | Not Active | – | – | inactive | inactive | inactive | inactive | inactive | inactive | inactive | inactive | inactive | inactive | inactive
17 | COC(=O)c1nnn(Cc2cn(-c3ccccc3)nc2-c2ccc(OC)cc2)c1C(=O)OC | inactive | – | – | Not Active | – | – | inactive | inactive | inactive | inactive | inactive | inactive | inactive | inactive | inactive | inactive | inactive
